Assay outcomes deposited in PubChem BioAssay by NMMLSC.
MEKK2 WT-MEK5 = modulators of MEK5 binding to wildtype MEKK2, primary screen, biochemical, multiplex bead flow cytometry, Alexa488-MEK5; Mitogen-activated protein kinase kinase kinase 2 (Homo sapiens), Q9Y2U5; Alexa488-MEK5 binding to MEKK2 WT; actives lie on both sides; binding response (% of control), % at 10 µM; 290,000 tested, 1.1% active; in the data active means binding response below about 67% or above about 130%
MEKK3 PB1 HTS = modulators of MEKK3-MEK5 PB1 binding, primary screen, biochemical, wildtype MEKK3, multiplex bead flow cytometry, Alexa488-MEK5 | Mitogen-activated protein kinase kinase kinase 3 (Homo sapiens), Q99759 | bead-based flow cytometry, Alexa488-MEK5 binding to MEKK3; actives lie on both sides; 0 = blocked by unlabeled MEK5, 100 = vehicle | binding response (% of control), % at 10 µM | 290,000 tested, 1.4% active;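 active means binding response more than 3 SD above or below the average of its plate-row segment, actives on both sides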;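 further: Alexa488 bead fluorescence after subtracting the streptavidin-only scavenger bead signal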
ABCB1 inh = ABCB1 efflux pump inhibitors, primary screen, cell-based, multiplex, flow cytometry, ABCG2 counter-screen; inhibition, % at 6.6 µM; CCRF-Adr cells, JC-1 efflux; ATP-dependent translocase ABCB1 (Homo sapiens), P08183; 190,000 tested, 0.067% active; AID 1326, 2008; in the data active means inhibition above about 40%;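 further: 0% = vehicle and 100% = reference inhibitor; higher value means more JC-1 retained so stronger ABCB1 efflux block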
Efflux pump mplx = inhibitors of Candida efflux pumps in yeast, primary screen, S. cerevisiae, Nile Red, multiplex | S. cerevisiae Candida pump triplex | inhibition, % at 10 µM | 330,000 tested, 0.44% active;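 active means plate passing quality check with inhibition over a set limit, or well fluorescence over plate mean plus 4 SD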;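 further: Nile Red retained in pooled yeast measured as flow cytometry median fluorescence; 0% = buffer negative control and 100% = Enniatin B positive control; higher means more Nile Red kept so more efflux inhibition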
MEKK2mut PB1 HTS = MEK5 binding signal on mutant MEKK2 PB1, primary screen, biochemical, multiplex bead flow cytometry, Alexa488-MEK5; Alexa488-MEK5 binding to MEKK2 mutant; percent response, % at 10 µM; 290,000 tested, 0.35% active; AID 1530, 2009; in the data active means percent response above about 24%, passing the limit was not always enough
ABCG2 block = ABCG2 efflux pump inhibitors, primary screen, multiplex with ABCB1, IgMXP3 cells, flow cytometry | Broad substrate specificity ATP-binding cassette transporter ABCG2 (Homo sapiens), Q9UNQ0 | JC-1 efflux | inhibition, % at 6.6 µM | 190,000 tested, 0.1% active;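 active means inhibition above 80%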;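 further: 0% = DMSO and 100% = nicardipine control wells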
Target sequence (Q9UNQ0 whole entry, looked up): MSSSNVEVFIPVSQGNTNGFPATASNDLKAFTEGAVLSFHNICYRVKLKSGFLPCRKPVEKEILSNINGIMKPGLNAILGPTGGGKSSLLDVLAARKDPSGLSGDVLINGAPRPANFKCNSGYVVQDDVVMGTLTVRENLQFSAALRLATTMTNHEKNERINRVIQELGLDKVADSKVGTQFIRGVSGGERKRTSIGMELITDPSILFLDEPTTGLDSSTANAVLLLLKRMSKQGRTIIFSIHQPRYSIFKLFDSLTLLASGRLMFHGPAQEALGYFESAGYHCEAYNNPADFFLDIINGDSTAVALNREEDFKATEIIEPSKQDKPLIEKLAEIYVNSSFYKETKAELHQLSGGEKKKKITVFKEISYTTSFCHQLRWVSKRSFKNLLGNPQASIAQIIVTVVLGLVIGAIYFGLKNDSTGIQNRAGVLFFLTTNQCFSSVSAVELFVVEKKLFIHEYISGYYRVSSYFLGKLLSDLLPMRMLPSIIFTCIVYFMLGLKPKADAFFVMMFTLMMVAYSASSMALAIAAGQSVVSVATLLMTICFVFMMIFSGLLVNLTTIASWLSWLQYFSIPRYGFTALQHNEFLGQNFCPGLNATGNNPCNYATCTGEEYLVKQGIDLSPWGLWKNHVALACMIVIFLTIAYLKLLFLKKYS
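Measure – % inhibition of efflux relative to nicardipine and DMSO · Test system – ABCG2 IgMXP3 and barcoded ABCB1 CCRF-Adr cell mix · Control set – nicardipine as high control, DMSO as low control · Compound – one concentration, 6.6 µM final · Signal – flow cytometry of retained JC-1 fluorescence · Timing – 10 min exposure at 25 °C with rotation, no wash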
MEKK2wt confirm = modulators of MEK5 binding to wildtype MEKK2, confirmation, biochemical, single concentration, multiplex bead flow cytometry. shares compounds with MEKK3 PB1 HTS. Alexa488-MEK5 binding to MEKK2 WT; actives lie on both sides. binding response (% of control), % at 10 µM. 5,900 tested, 2.4% active. AID 1892, 2009; in the data active means binding response below about 16% or above about 210%; inactive means in between
MEKK2mut-MEK5 = mutant MEKK2 PB1-MEK5 binding signal retest – biochemical, single concentration, multiplex bead flow cytometry, confirmation. shares compounds with MEKK3 PB1 HTS. Alexa488-MEK5 binding to MEKK2 mutant. percent response, % at 10 µM. 5,900 tested, 2% active; in the data active means percent response mostly above about 71%, no sharp cut-off; inactive means mostly below about 38%;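 further: higher means compound restores mutant binding toward wildtype level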
MEKK3 confirm = MEKK3 wild-type PB1 binding to MEK5, inhibitors, confirmation, biochemical, bead multiplex flow cytometry, single concentration, wildtype | shares compounds with MEKK3 PB1 HTS | Alexa488-MEK5 binding to MEKK3; active compounds read low | binding response (% of control), % at 10 µM | 5,900 tested, 1.8% active | AID 1894, 2009;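 active means binding response below 72% of control, or above a set upper limit, though filed actives all read lower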;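 further: 100% = DMSO only wells and 0% = binding blocked by excess unlabeled MEK5; lower values mean stronger disruption of MEK5 binding to MEKK3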
* marks the source's active call; other numbers are inactive results; x = no result given; + = active, no number; [ ] = remark or other dose. A selection: hits, their analogues and other compounds. The true share with any hit is near 2.5%.

SMILES	MEKK2 WT-MEK5	MEKK3 PB1 HTS	ABCB1 inh	Efflux pump mplx	MEKK2mut PB1 HTS	ABCG2 block	MEKK2wt confirm	MEKK2mut-MEK5	MEKK3 confirm
COc1ccc(-c2cc(C3CCNCC3)[nH]n2)cc1	154.0*	103.0	x	0.2	22.0	x	143.0	26.0	109.0
Cc1cc(/C=C(/C#N)C(=O)O)c(C)n1-c1cccc2ccccc12	105.0	105.0	x	0.2	-1.0	x	x	x	x
CS(=O)(=O)c1[nH]nc(-c2cccc(Cl)c2)c1C#N	89.0	84.0	x	0.0	-30.0	x	x	x	x
CCCOc1ccc(/C=N/NC(=O)CSCc2ccc([N+](=O)[O-])cc2)cc1OCC	106.0	135.0*	2.5	-0.2	1.0	45.0	104.0	8.0	106.0
Cc1cc2oc3ccc(NCCCn4ccnc4)cc3c(=O)c2cc1C	106.0	103.0	x	0.5	1.0	x	x	x	x
O=c1c(-c2ccc(Br)cc2)coc2c(CN3CCCCC3)c(O)ccc12	103.0	100.0	x	x	2.0	x	x	x	x
C=CCNC(=O)c1ccc(-c2ccc([N+](=O)[O-])cc2)o1	113.0	194.0*	0.1	0.0	1.0	19.4	103.0	-6.0	101.0
CCN(CC)CCNC(C(=O)Nc1cc(C(F)(F)F)ccc1Cl)c1ccccc1 (centres undefined)	106.0	143.0*	1.6	0.4	0.0	3.8	111.0	7.0	103.0
Cc1cccc(-c2nnc(SC(C)C(=O)N3CCOCC3)o2)c1 (centres undefined)	106.0	102.0	x	-0.1	7.0	x	x	x	x
COc1cc(C2CC(=O)Oc3c(C(CCN4CCCC(C)C4)c4ccc(N(C)C)cc4)c(OC)cc(OC)c32)cc(OC)c1OC (centres undefined)	154.0*	124.0	x	x	5.0	x	119.0	13.0	105.0
CCc1nc(N2CCN(C(=O)CCl)CC2)c2c3c(sc2n1)CC(C)CC3 (centres undefined)	153.0*	111.0	x	0.0	39.0*	x	141.0	25.0	100.0
COc1ccc(OC)c(S(=O)(=O)Nc2cccc3ccc(O)cc23)c1	x	x	x	0.3	x	x	x	x	x
COc1ccc(/C=N/NC(=O)c2ccncc2)cc1OC	96.0	100.0	x	0.0	-4.0	x	x	x	x
O=C(Nc1nnc(-c2ccco2)o1)c1cccc(N2C(=O)CCC2=O)c1	117.0	129.0*	-0.1	0.0	4.0	0.0	102.0	-5.0	100.0
CSc1nnc(-c2ccco2)n1-c1ccccc1	124.0	123.0*	0.7	0.0	12.0	3.4	109.0	5.0	105.0
O=C(Nc1ccc(F)cc1)Nc1cccnc1	98.0	100.0	x	-0.1	1.0	x	x	x	x
CSCc1ccc(C(=O)NCC(c2cccs2)N2CCOCC2)cc1 (centres undefined)	x	x	x	0.3	x	x	x	x	x
O=C(CCSCc1cccc(Cl)c1)NCCc1ccccc1	106.0	134.0*	0.2	0.1	0.0	3.4	105.0	7.0	105.0
Cc1cc(C)c(-n2c(SCc3nc4ccccc4s3)n[nH]c2=O)c(C)c1	107.0	130.0*	x	0.2	24.0	x	83.0	-16.0	84.0
CCCCNC(=O)C1C2C=CC(C2)C1C(=O)O (centres undefined)	110.0	149.0*	0.0	0.5	0.0	5.1	96.0	-7.0	97.0
Cc1nc2ccccn2c1C(=O)N=Nc1c(O)[nH]c2ccccc12	106.0	139.0*	1.6	-0.2	2.0	5.7	102.0	1.0	103.0
CCc1cc(=S)n2c([nH]c3ccccc32)c1C#N	85.0	97.0	-1.1	0.0	-6.0	-3.2	x	x	x
CC(C)C(=O)Nc1cc2c3c(c1)CCN3C(=O)CC2	101.0	104.0	x	0.0	1.0	x	x	x	x
COC(=O)c1ccc(CSc2nnc(NC(C)C)s2)o1	84.0	71.0*[inhibitor]	-0.1	-0.1	-2.0	0.9	108.0	0.0	101.0
CSc1nnc(C)c(=O)n1COC(=O)c1ccc(S(=O)(=O)N2CCCC2)cc1	110.0	93.0	0.1	0.1	8.0	9.4	x	x	x
SMILES	MEKK2 WT-MEK5	MEKK3 PB1 HTS	ABCB1 inh	Efflux pump mplx	MEKK2mut PB1 HTS	ABCG2 block	MEKK2wt confirm	MEKK2mut-MEK5	MEKK3 confirm
Nc1nc(=S)c2ncn(C3CCCC3)c2[nH]1	94.0	95.0	x	0.3	-6.0	x	x	x	x
O=C(O)/C=C/C(=O)N1N=C(c2ccco2)CC1c1ccco1 (centres undefined)	103.0	102.0	x	-0.8	-1.0	x	x	x	x
CCOC(=O)C1CCN(C(=O)C2CCN(c3nc4ccc(OC)cc4s3)CC2)CC1	118.0	122.0*	-1.6	-0.2	7.0	22.4	110.0	8.0	108.0
Cc1cccc(Nc2nnc(SCC(=O)NC3CCCc4ccccc43)s2)c1 (centres undefined)	3.0*[inhibitor]	3.0*[inhibitor]	0.9	-0.4	-4.0	4.3	104.0	-4.0	100.0
CCCCCC1CCC(C(=O)NCCN2CCOCC2)CC1 (centres undefined)	108.0	105.0	x	1.1	15.0	x	x	x	x
O=C(Nc1ccc(OC(F)F)cc1)Nc1cccc(C(F)(F)F)c1	209.0*	113.0	0.0	0.1	17.0	0.5	115.0	-1.0	93.0
O=C1CN(S(=O)(=O)c2cccc(C(=O)O)c2)c2ccccc2N1	101.0	102.0	x	0.6	-3.0	x	x	x	x
Cn1c(SCc2ccccc2C#N)nc2ccccc2c1=O	94.0	100.0	x	0.3	-7.0	x	x	x	x
CN(C)C(/C=C/Nc1ccc(Br)cc1)=C(C#N)C#N	103.0	103.0	2.5	-0.1	8.0	21.6	x	x	x
Cc1ccc(S(=O)(=O)N(C)CCCC(=O)n2nc(C)cc2C)cc1	0.0*[inhibitor]	0.0*[inhibitor]	1.1	0.2	-39.0	13.7	103.0	-2.0	103.0
COc1ccc(CCN2C(=O)CSC2=Nc2ccc(C(C)C)cc2)cc1OC	92.0	93.0	x	0.2	-15.0	x	x	x	x
CC(=O)Nc1ccc(S(=O)(=O)NCC2CCC(C(=O)NCc3ccccc3)CC2)cc1 (centres undefined)	129.0	138.0*	0.6	0.3	1.0	-0.4	101.0	4.0	101.0
